Calls of active or inactive are those of the source. No cut-off for these calls is given here.
Columns and labels:
Dengue virus [1] = test: Mixed/noncompetitive type inhibition of Dengue virus NS2B-NS3 protease expressed in Escherichia coli BL 21 (DE3) using Abz-Nle-Lys-Arg-Arg-Ser-3-(NO2)Tyr as substrate by Cornish-Bowden plot analysis
In short: (§1)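 DEN2 NS2B–NS3 FRET assay run at inhibitor 0–6 μM (prior-series compounds 5–50 μM) and substrate 50, 100, 150 and 200 μM, in triplicate, with inner-filter correction. Ki from Dixon plots (1/v vs [I]) and Ki′ from Cornish-Bowden plots (S/v vs [I]). Inhibition mode assigned from these plots.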

[2] = Inhibition of Dengue virus NS2B-NS3 protease expressed in Escherichia coli BL 21 (DE3) using Abz-Nle-Lys-Arg-Arg-Ser-3-(NO2)Tyr as substrate assessed as enzyme-substrate-inhibitor complex by Cornish-Bowden plot analysis; in short: as §1
[3] = Inhibition of Dengue virus NS2B-NS3 protease expressed in Escherichia coli BL 21 (DE3) using Abz-Nle-Lys-Arg-Arg-Ser-3-(NO2)Tyr as substrate assessed as enzyme-inhibitor complex by Cornish-Bowden plot analysis; conditions: in the assay text read “Dixon plot” for “Cornish-Bowden plot”; in short: as §1
[4] = Inhibition of Dengue virus NS2B-NS3 protease expressed in Escherichia coli BL 21 (DE3) using Abz-Nle-Lys-Arg-Arg-Ser-3-(NO2)Tyr as substrate after 15 mins
[5] = target: Prothrombin (Homo sapiens) (UniProt P00734); test: Inhibition of thrombin (unknown origin) using Boc-Val-Pro-Arg-AMC as substrate at 25 uM after 10 mins by continuous fluorimetric assay
In short: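 Thrombin (10 nM) preincubated 15 min with inhibitor (25 μM final) in 50 mM Tris-HCl pH 7.5, 150 mM NaCl, 0.05% Tween 20. Boc-Val-Pro-Arg-AMC then added to 50 μM (Km 16 μM). Fluorescence (ex 355 nm, em 460 nm) followed for 10 min as slope. Triplicate; percent inhibition versus no-inhibitor control.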

West Nile virus = test: Inhibition of West Nile virus NS2B-NS3 protease expressed in Escherichia coli BL 21 (DE3) using Abz-Gly-Leu-Lys-Arg-Gly-Gly-3-(NO2)Tyr as substrate at 50 uM after 15 mins
Dengue virus [6] = test: Inhibition of Dengue virus NS2B-NS3 protease expressed in Escherichia coli BL 21 (DE3) using Abz-Nle-Lys-Arg-Arg-Ser-3-(NO2)Tyr as substrate at 50 uM after 15 mins
Dengue virus [7] = test: Uncompetitive inhibition of Dengue virus NS2B-NS3 protease expressed in Escherichia coli BL 21 (DE3) using Abz-Nle-Lys-Arg-Arg-Ser-3-(NO2)Tyr as substrate by Cornish-Bowden plot analysis; in short: as §1
dengue virus type 2 [8] = test: Antiviral activity against Dengue virus 2 infected in human Huh-7 cells assessed as inhibition of viral replication after 48 hrs by luciferase reporter gene assay; format: functional, organism-based; conditions: Huh-7, 48 h
In short: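 Huh-7 cells seeded 5000/well, incubated overnight at 37 °C, then given compound (1.56–50 μM final, 2-fold series in DMEM with 10% FCS). Dengue 2 renilla luciferase reporter virus (MOI 10) added 4 h later. After 48 h at 37 °C, cells lysed and renilla luminescence read with coelenterazine. At least four wells per concentration, expressed relative to DMSO control. EC50 by nonlinear regression.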

[9] = Permeability of the compound by PAMPA; format: ADME; conditions: read-out: permeability
In short: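 PAMPA with precoated trilayer lipid/oil/lipid membranes, donor wells holding 200 μM compound in PBS pH 7.4 (2% DMSO final), in triplicate. Incubated 5 h at room temperature. Donor and acceptor concentrations determined by UV plate reader or HPLC-UV against calibration curves. Pe and mass retention R calculated.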

Huh-7 [10] = test: Cytotoxicity against human HuH7 cells at <50 uM after 48 hrs by firefly reporter assay; format: cell-based; conditions: huh-7, 48 h
In short: (§2)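 Uninfected Huh-7 cells stably expressing firefly luciferase, seeded 5000/well and incubated overnight at 37 °C. Compound added at 1.56–50 μM, plus 100, 200 and 400 μM, then incubated as for infected cells (further 48 h after the 4 h point). Firefly luminescence read with 70 μM luciferin and 2 mM ATP. Mean of three wells as percent of DMSO control.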

[11] = Solubility of the compound in PBS buffer; format: physicochemical
Dengue virus [12] = test: Mixed type inhibition of Dengue virus NS2B-NS3 protease expressed in Escherichia coli BL 21 (DE3) using Abz-Nle-Lys-Arg-Arg-Ser-3-(NO2)Tyr as substrate by Cornish-Bowden plot analysis; in short: as §1
Huh-7 [13] = test: Cytotoxicity against human HuH7 cells at >100 uM after 48 hrs by firefly reporter assay; format: cell-based; conditions: huh-7, 48 h; in short: as §2
dengue virus type 2 [14] = test: Antiviral activity against Dengue virus 2 infected in human Huh-7 cells assessed as inhibition of virus-induced plaque formation at 50 uM after 48; format: functional, organism-based
In short: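 Huh-7 cells seeded in 12-well plates and pretreated with compound (50 μM) for 4 h. Infected for 1 h with dengue reporter virus (MOI 5) in the presence of compound, then medium replaced with compound-containing DMEM. Supernatant harvested at 48 h and filtered. Titer determined by plaque assay on Vero cells. Mean ± SD of three independent experiments.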

Dengue virus [15] = test: Displacement of aprotinin from Dengue virus NS2B-NS3 protease expressed in Escherichia coli BL 21 (DE3) by tryptophan fluorescence quenching assay
In short: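 Tryptophan quenching assay: DEN protease (4 μM) incubated with inhibitor at 0–50 μM, and also with inhibitor (50 μM) plus aprotinin (10 μM). Enzyme and aprotinin autofluorescence measured as negative control. Fluorescence read at ex 280 nm, em 330 nm; triplicate.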

Dengue virus [16] = test: Competitive inhibition of Dengue virus NS2B-NS3 protease expressed in Escherichia coli BL 21 (DE3) using Abz-Nle-Lys-Arg-Arg-Ser-3-(NO2)Tyr as substrate by Cornish-Bowden plot analysis; in short: as §1
Huh-7 [17] = test: Cytotoxicity against human HuH7 cells at 50 uM after 48 hrs by firefly reporter assay; format: cell-based; conditions: huh-7, 48 h; in short: as §2

| Structure (SMILES) | inhibition (Dengue virus [1]) | IC50 [4] [µM] | inhibition [5] [%] | inhibition (West Nile virus) [%] | inhibition (Dengue virus [6]) [%] | inhibition (Dengue virus [7]) | EC50 (dengue virus type 2 [8]) [µM] | Papp [9] [×10⁻⁶ cm/s] | solubility [11] | inhibition (Dengue virus [12]) | inhibition (Dengue virus [15]) | inhibition (Dengue virus [16]) | Ki [2] [µM] | Ki [3] [µM] | Activity (Huh-7 [10]) | Activity (Huh-7 [13]) | inhibition (dengue virus type 2 [14]) | Activity (Huh-7 [17]) |
| --- | --- | --- | --- | --- | --- | --- | --- | --- | --- | --- | --- | --- | --- | --- | --- | --- | --- | --- |
| CCCCC(C(=O)OC)N1C(=O)/C(=C/c2ccc(C(=O)N[C@@H](CCCNC(=N)N)C(=O)N[C@@H](CCCCN)C(=O)N[C@@H](CCCC)C(N)=O)cc2)SC1=S (some centres undefined) | – | 11.6 | 9 | 94.2 | 101 | Active | 48.8 | 0.87 | – | – | – | – | 5.3 | > 10 | – | – | – | – |
| CCCC[C@H](NC(=O)[C@H](CCCCN)NC(=O)[C@H](CCCNC(=N)N)NC(=O)c1ccc(/C=C2\SC(=S)N(C3CCCCC3)C2=O)cc1)C(N)=O | – | 6.1 | 14.2 | 96.9 | 99.2 | – | 16.7 | 1.82 | – | Active | – | – | 4.4 | 9.3 | Non-toxic | Toxic | Active | – |
| CCCC[C@H](NC(=O)[C@H](CCCCN)NC(=O)[C@H](CCCNC(=N)N)NC(=O)c1ccc(/C=C2\SC(=O)N(CCc3ccccc3)C2=O)cc1)C(N)=O | – | 3.5 | 15.3 | 57.8 | 96.8 | – | 37.2 | 0.82 | – | – | Dose-dependent effect | Active | > 10 | 1.8 | Non-toxic | – | – | – |
| CCCC[C@H](NC(=O)[C@H](CCCCN)NC(=O)[C@H](CCCNC(=N)N)NC(=O)c1ccc(/C=C2\SC(=O)N(Cc3ccccc3)C2=O)cc1)C(N)=O | – | 2.9 | 17.3 | 57.9 | 98.6 | – | > 50 | – | – | – | Dose-dependent effect | Active | > 10 | 1.7 | Non-toxic | – | – | – |

Now from value to compound, other results behind:

| inhibition (Dengue virus [1]) | IC50 [4] [µM] | inhibition [5] [%] | inhibition (West Nile virus) [%] | inhibition (Dengue virus [6]) [%] | inhibition (Dengue virus [7]) | EC50 (dengue virus type 2 [8]) [µM] | Papp [9] [×10⁻⁶ cm/s] | solubility [11] | inhibition (Dengue virus [12]) | inhibition (Dengue virus [15]) | inhibition (Dengue virus [16]) | Structure (SMILES) | Ki [2] [µM] | Ki [3] [µM] | Activity (Huh-7 [10]) | Activity (Huh-7 [13]) | inhibition (dengue virus type 2 [14]) | Activity (Huh-7 [17]) |
| --- | --- | --- | --- | --- | --- | --- | --- | --- | --- | --- | --- | --- | --- | --- | --- | --- | --- | --- |
| Active | 7.5 | 10.9 | 96.3 | 99.1 | – | – | – | – | – | – | – | CCCC[C@H](NC(=O)[C@H](CCCCN)NC(=O)[C@H](CCCNC(=N)N)NC(=O)c1ccc(/C=C2\SC(=S)N(Cc3ccc(C)cc3)C2=O)cc1)C(N)=O | 7.6 | 6.2 | – | – | – | – |
| – | > 10 | 9.6 | 97.9 | 99.4 | Active | – | – | – | – | – | – | CCCC[C@H](NC(=O)[C@H](CCCCN)NC(=O)[C@H](CCCNC(=N)N)NC(=O)c1ccc(/C=C2\SC(=S)N(Cc3ccc(F)cc3)C2=O)cc1)C(N)=O | 7.9 | > 10 | – | – | – | – |
| Active | 7.9 | 15 | 99 | 99.6 | – | 37.3 | 0.6 | – | – | – | – | CCCC[C@H](NC(=O)[C@H](CCCCN)NC(=O)[C@H](CCCNC(=N)N)NC(=O)c1ccc(/C=C2\SC(=S)N(Cc3ccc(OC)cc3)C2=O)cc1)C(N)=O | 8.3 | 7.8 | – | – | – | – |
| – | 7.7 | 6.2 | 98.3 | 99.6 | – | 25.6 | – | Insoluble | Active | – | – | CCCC[C@H](NC(=O)[C@H](CCCCN)NC(=O)[C@H](CCCNC(=N)N)NC(=O)c1ccc(/C=C2\SC(=S)N(CCc3ccccc3)C2=O)cc1)C(N)=O | 5.1 | 13.6 | Non-toxic | – | – | – |
| Active | 10.9 | 13.1 | 92.4 | 99.3 | – | – | – | – | – | – | – | CCCC[C@H](NC(=O)[C@H](CCCCN)NC(=O)[C@H](CCCNC(=N)N)NC(=O)c1ccc(/C=C2\SC(=S)N(Cc3ccccc3)C2=O)cc1)C(N)=O | 5.5 | 8.8 | – | – | – | – |
| – | > 10 | 13.3 | 100 | 100 | Active | 31.5 | – | Insoluble | – | – | – | CCCC[C@H](NC(=O)[C@H](CCCCN)NC(=O)[C@H](CCCNC(=N)N)NC(=O)c1ccc(/C=C2\SC(=S)N(Cc3ccc(Cl)cc3)C2=O)cc1)C(N)=O | 8.6 | > 10 | Non-toxic | – | Active | Toxic |

Source: ChEMBL document CHEMBL2440094, “Thiazolidinone-peptide hybrids as dengue virus protease inhibitors with antiviral activity in cell culture” (J Med Chem, 2013)
